In ChEMBL document CHEMBL3351828, “Design and optimization of highly-selective fungal CYP51 inhibitors” (Bioorg Med Chem Lett, 2014):
Converted amounts (≈) assume the structure as drawn.

What was measured:
Candida albicans [1] = test: Antifungal activity against Candida albicans by broth macrodilution method; assay type: functional
Outline: (§1)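 MIC against standard ATCC isolates determined under CLSI guidelines, M27-A3 for yeasts. […] Units μg/mL.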

Cytochrome P450 3A4 = Cytochrome P450 3A4 (Homo sapiens, UniProt P08684); test: Inhibition of CYP3A4 in human hepatocytes using testosterone as substrate by HPLC/MS/MS method; assay type: ADME, cell-based, Hepatocyte
Sequence of Cytochrome P450 3A4 (P08684 whole entry): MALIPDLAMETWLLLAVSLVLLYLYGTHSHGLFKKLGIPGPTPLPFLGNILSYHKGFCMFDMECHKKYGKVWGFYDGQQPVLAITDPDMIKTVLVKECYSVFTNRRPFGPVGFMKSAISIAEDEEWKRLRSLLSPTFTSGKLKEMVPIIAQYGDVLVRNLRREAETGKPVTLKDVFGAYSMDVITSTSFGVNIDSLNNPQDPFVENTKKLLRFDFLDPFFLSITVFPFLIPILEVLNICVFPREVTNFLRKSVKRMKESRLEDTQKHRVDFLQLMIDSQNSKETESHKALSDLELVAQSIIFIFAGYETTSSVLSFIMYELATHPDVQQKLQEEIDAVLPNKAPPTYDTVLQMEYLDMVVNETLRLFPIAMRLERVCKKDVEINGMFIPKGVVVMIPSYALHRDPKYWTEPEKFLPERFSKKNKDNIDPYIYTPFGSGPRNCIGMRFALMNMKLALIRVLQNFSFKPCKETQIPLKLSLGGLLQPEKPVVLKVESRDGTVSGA

Trichophyton rubrum = test: Antifungal activity against Trichophyton rubrum by broth macrodilution method; assay type: functional; outline: as §1
[2] = Selectivity index, ratio of IC50 for human hepatocytes CYP3A4 to MIC for Trichophyton rubrum; parameters: species or system Hepatocyte
Outline: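 CYP3A4 IC50 measured in pooled human hepatocyte microsomes with 150 μM testosterone as substrate, a concentration equal to the Km determined in the same lab. […] Selectivity index calculated as CYP3A4 IC50 (μM) divided by T. rubrum MIC (μg/mL).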

Candida albicans [3] = test: Antifungal activity against Candida albicans R303 infected in CD-1 mouse assessed as reduction of kidney fungal burden at 50 mg/kg, po administered 2 hrs post infection on day 1 measured on day 2 relative to vehicle-treated control; assay type: functional
Outline: (§2)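 Female CD-1 mice (7 weeks, 18-25 g) made neutropenic with IP cyclophosphamide (150 mg/kg) on days 4 and 1 before tail-vein inoculation with C. albicans R303. Single oral dose given 2 h after infection on day 1. Kidneys harvested day 2 and homogenized in PBS. CFU/kidney counted on SDA plates from serial dilutions. Percent reduction taken versus vehicle-treated controls. Fluconazole used as positive control.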

Candida albicans [4] = test: Antifungal activity against Candida albicans R303 infected in CD-1 mouse assessed as reduction of kidney fungal burden at 10 mg/kg, po administered 2 hrs post infection on day 1 measured on day 2 relative to vehicle-treated control; assay type: functional
Outline: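 Female CD-1 mice (7 weeks, 18-25 g) made neutropenic with IP cyclophosphamide 150 mg/kg at 4 and 1 days before tail-vein inoculation with C. albicans R303. Single oral dose 2 h post-infection on day 1. Kidneys harvested day 2, homogenized in PBS, serially diluted and plated on SDA for CFU/kidney. Read-out: percent reduction in kidney fungal burden versus vehicle-treated controls.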

[5] = biological target: Lanosterol 14-alpha demethylase (Candida albicans (strain SC5314 / ATCC MYA-2876) (Yeast), UniProt P10613); test: Binding affinity to Candida albicans CYP51
Sequence of Lanosterol 14-alpha demethylase (P10613 whole entry): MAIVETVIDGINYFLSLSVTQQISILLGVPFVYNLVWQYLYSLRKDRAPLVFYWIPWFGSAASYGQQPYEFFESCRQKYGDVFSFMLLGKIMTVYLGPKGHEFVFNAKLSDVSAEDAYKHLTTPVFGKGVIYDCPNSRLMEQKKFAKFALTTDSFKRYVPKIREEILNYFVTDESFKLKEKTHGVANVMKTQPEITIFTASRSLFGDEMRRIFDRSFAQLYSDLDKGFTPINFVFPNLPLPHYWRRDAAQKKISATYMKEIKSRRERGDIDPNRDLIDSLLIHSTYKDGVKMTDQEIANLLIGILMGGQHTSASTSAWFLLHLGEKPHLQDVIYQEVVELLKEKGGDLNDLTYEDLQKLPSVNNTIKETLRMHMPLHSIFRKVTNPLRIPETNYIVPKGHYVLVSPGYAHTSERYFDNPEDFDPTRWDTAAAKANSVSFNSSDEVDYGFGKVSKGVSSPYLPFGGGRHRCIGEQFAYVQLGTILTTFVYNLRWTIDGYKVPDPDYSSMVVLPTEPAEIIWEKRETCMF

[6] = Selectivity for yeast CYP51 over human CYP51
Cytochrome P450 2C9 = Cytochrome P450 2C9 (Homo sapiens, UniProt P11712); test: Inhibition of CYP2C9 (unknown origin); assay type: ADME
Sequence of Cytochrome P450 2C9 (P11712 whole entry): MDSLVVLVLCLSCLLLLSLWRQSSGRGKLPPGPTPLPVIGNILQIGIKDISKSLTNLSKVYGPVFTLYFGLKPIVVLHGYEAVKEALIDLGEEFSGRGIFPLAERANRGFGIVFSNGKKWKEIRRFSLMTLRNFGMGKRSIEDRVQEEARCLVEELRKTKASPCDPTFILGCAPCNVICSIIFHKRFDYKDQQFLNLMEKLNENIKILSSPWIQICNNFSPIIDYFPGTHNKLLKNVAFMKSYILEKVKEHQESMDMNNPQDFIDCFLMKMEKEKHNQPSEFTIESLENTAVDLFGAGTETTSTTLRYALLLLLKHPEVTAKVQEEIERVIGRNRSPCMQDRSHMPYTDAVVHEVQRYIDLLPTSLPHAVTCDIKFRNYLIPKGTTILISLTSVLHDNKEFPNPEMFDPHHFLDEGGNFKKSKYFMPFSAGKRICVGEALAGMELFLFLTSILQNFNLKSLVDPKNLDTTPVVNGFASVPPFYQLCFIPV

Cytochrome P450 2C19 = Cytochrome P450 2C19 (Homo sapiens, UniProt P33261); test: Inhibition of CYP2C19 (unknown origin); assay type: ADME
Sequence of Cytochrome P450 2C19 (P33261 whole entry): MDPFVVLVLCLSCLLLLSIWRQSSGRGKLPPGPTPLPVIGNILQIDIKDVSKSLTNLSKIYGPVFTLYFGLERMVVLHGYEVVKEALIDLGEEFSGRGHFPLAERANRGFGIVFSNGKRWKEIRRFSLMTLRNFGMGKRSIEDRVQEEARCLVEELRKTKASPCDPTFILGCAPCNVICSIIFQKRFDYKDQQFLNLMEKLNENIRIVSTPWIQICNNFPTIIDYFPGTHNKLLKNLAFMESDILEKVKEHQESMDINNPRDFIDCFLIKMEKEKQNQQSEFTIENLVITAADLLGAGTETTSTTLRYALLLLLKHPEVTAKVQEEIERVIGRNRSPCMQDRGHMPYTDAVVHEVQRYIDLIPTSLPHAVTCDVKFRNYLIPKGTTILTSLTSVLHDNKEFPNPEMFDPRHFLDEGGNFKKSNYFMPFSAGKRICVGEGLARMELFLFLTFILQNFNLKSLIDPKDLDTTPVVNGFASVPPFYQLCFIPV

[7] = Metabolic stability in human liver microsomes after 2 hrs; assay type: ADME; conditions: read-out: Stability
[8] = Half life in po dosed human; assay type: ADME, organism-based; conditions: in vivo
Candida albicans [9] = test: Antifungal activity against Candida albicans infected in mouse candidiasis model assessed as reduction of kidney fungal burden at 10 mg/kg, po; assay type: functional; parameters: scale not given: the % may be the effect or the level left
[10] = system: Trichophyton mentagrophytes; test: Antifungal activity against Trichophyton mentagrophytes infected in guinea pig dermatophytosis model assessed as mycological efficacy at 10 mg/kg, po administered for 9 days; assay type: functional
Candida albicans [11] = test: Antifungal activity against Candida albicans R303 infected in CD-1 mouse assessed as reduction of kidney fungal burden at 20 mg/kg, po administered 2 hrs post infection on day 1 measured on day 2 relative to vehicle-treated control; assay type: functional; outline: as §2

Compound	MIC50 (Candida albicans [1])	IC50 (Cytochrome P450 3A4)	further results
O[C@@](Cn1cnnn1)(c1ccc(F)cc1F)C(F)(F)c1ccc(-c2ccc(C(F)(F)F)cc2)cn1	≤ 0.001 µg/mL	54 µM	MIC50 (Trichophyton rubrum): 0.002 µg/mL (≈ 0.00402 µM); Selectivity Index [2]: 27000
C[C@@H](c1ncncc1F)[C@](O)(Cn1ccnc1)c1ccc(F)cc1F	0.5 µg/mL (≈ 1.44 µM)	0.8 µM	
C[C@@H](c1ncncc1F)[C@](O)(Cn1cnnc1)c1ccc(F)cc1F	> 16 µg/mL	51 µM	
C[C@@H](c1ncncc1F)[C@](O)(Cn1ncnn1)c1ccc(F)cc1F	8 µg/mL (≈ 22.8 µM)	46 µM	
OC(Cn1cnnn1)(c1ccc(F)cc1F)C(F)(F)c1ccccn1 (stereo not given)	0.25 µg/mL (≈ 0.708 µM)	136 µM	Efficacy (Candida albicans [3]): 98%
OC(Cn1cnnn1)(c1ccc(F)cc1F)C(F)(F)c1ccc(OCC(F)(F)F)cn1 (stereo not given)	0.06 µg/mL (≈ 0.133 µM)	72 µM	Efficacy (Candida albicans [3]): 81%
O[C@@](Cn1cnnn1)(c1ccc(F)cc1F)C(F)(F)c1ccc(-c2ccc(Cl)cc2)cn1	≤ 0.001 µg/mL	36 µM	MIC50 (Trichophyton rubrum): 0.004 µg/mL (≈ 0.00862 µM); Selectivity Index [2]: 9000
O[C@@](Cn1cnnn1)(c1ccc(F)cc1F)C(F)(F)c1ccc(-c2ccc(OC(F)(F)F)cc2)cn1	≤ 0.001 µg/mL	79 µM	MIC50 (Trichophyton rubrum): ≤ 0.001 µg/mL; Selectivity Index [2]: >79000
OC(Cn1cnnn1)(c1ccc(F)cc1F)C(F)(F)c1ccc(-c2ccc(F)cc2)cn1 (stereo not given)	0.016 µg/mL (≈ 0.0358 µM)		Efficacy (Candida albicans [4]): 99%
N#Cc1ccc(-c2ccc(C(F)(F)C(O)(Cn3cnnn3)c3ccc(F)cc3F)nc2)cc1 (stereo not given)	≤ 0.016 µg/mL	16 µM	Efficacy (Candida albicans [3]): 100%
C[C@@H](c1ncncc1F)[C@](O)(Cn1cncn1)c1ccc(F)cc1F [VORICONAZOLE]	0.06 µg/mL (≈ 0.172 µM)		
O[C@@](Cn1cnnn1)(c1ccc(F)cc1F)C(F)(F)c1ccc(-c2ccc(OCC(F)(F)F)cc2)cn1 [OTESECONAZOLE]	≤ 0.001 µg/mL	65 µM	MIC50 (Trichophyton rubrum): ≤ 0.001 µg/mL; Selectivity Index [2]: >65000; Kd [5]: ≤ 0.039 µM; Selectivity ratio [6]: > 2200; IC50 (Cytochrome P450 2C9): 99 µM; IC50 (Cytochrome P450 2C19): 72 µM; remaining at 2 h [7]: > 99%; half-life [8]: > 24 h; Activity (Candida albicans [9]): 99%; Activity [10]: 86%
CCC(C)n1ncn(-c2ccc(N3CCN(c4ccc(OCC5COC(Cn6cncn6)(c6ccc(Cl)cc6Cl)O5)cc4)CC3)cc2)c1=O (stereo not given) [ITRACONAZOLE]	0.016 µg/mL (≈ 0.0227 µM)		MIC50 (Trichophyton rubrum): 0.062 µg/mL (≈ 0.0879 µM)
OC(Cn1cncn1)(Cn1cncn1)c1ccc(F)cc1F [FLUCONAZOLE]			Efficacy (Candida albicans [4]): 99%
C[C@@H](c1ncncc1F)[C@](O)(Cn1cnnn1)c1ccc(F)cc1F	1 µg/mL (≈ 2.85 µM)	32 µM	
C[C@@H](c1ncncc1F)[C@](O)(Cn1ccnn1)c1ccc(F)cc1F	> 16 µg/mL	8 µM	
OC(Cn1cnnn1)(c1ccc(F)cc1F)C(F)(F)c1ccc(-c2ccc(C(F)(F)F)cc2)cn1 (stereo not given)	≤ 0.016 µg/mL	> 60 µM	Efficacy (Candida albicans [11]): 94%
O[C@@](Cn1cnnn1)(c1ccc(F)cc1F)C(F)(F)c1ccc(Cl)cn1	0.25 µg/mL (≈ 0.645 µM)	74 µM	Efficacy (Candida albicans [3]): 100%
